Assays:
[1] = molecular target: T1, Proteinase-activated receptor 1 (Homo sapiens, UniProt P25116); assay: Antagonist activity at human PAR1 expressed in HEK293 cells co-expressing Galpha15 assessed as inhibition of haTRAP-induced calcium mobilization preincubated for 15 mins followed by haTRAP addition by calcium-4 dye based FLIPR assay; assay type: functional, cell-based
T1 sequence (P25116 whole entry): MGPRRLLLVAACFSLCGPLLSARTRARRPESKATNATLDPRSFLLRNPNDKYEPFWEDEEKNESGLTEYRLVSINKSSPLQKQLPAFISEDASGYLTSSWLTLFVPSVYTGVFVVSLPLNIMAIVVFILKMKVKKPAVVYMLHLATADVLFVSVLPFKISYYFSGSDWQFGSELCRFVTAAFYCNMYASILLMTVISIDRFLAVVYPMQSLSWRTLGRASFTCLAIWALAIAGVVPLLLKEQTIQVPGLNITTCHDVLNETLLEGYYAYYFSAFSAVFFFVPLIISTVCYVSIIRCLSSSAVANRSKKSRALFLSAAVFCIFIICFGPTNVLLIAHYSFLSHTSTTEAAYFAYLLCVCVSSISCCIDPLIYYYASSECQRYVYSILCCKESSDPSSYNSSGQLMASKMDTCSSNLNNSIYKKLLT

Cavia porcellus [2] = assay: In vivo antagonist activity at PAR1 in guinea pig assessed as inhibition of TRAP-stimulated platelet aggregation at 10 mg/kg, po pretreated for 2 hrs followed by TRAP stimulation measured after 5 mins; assay type: functional
Cavia porcellus [3] = assay: In vivo antagonist activity at PAR1 in guinea pig assessed as inhibition of thrombin-stimulated platelet aggregation at 10 mg/kg, po pretreated for 2 hrs followed by thrombin stimulation measured after 5 mins; assay type: functional
[4] = test system: ADP-stimulated platelet aggregation; assay: Toxicity in guinea pig assessed as inhibition of ADP-stimulated platelet aggregation at 10 mg/kg, po pretreated for 2 hrs followed by ADP stimulation measured after 5 mins; assay type: organism-based, Cavia porcellus; settings: in vivo
[5] = test system: collagen-stimulated platelet aggregation; assay: Toxicity in guinea pig assessed as inhibition of collagen-stimulated platelet aggregation at 10 mg/kg, po pretreated for 2 hrs followed by collagen stimulation measured after 5 mins; assay type: organism-based, Cavia porcellus; settings: in vivo
Plasma [6] = assay: (§1) Drug metabolism in Wistar rat plasma assessed as [M0+O] metabolite formation at 10 mg/kg, po administered as single dose measured at 3 hrs post dose by LC-HRMS analysis; assay type: ADME, organism-based; settings: in vivo
How it was run: (§2)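 Rats dosed orally at 10 mg/kg or 5 mg/kg. Plasma taken at 3.0 h after dosing. Parent and metabolites detected by extracted ion chromatograms.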

Plasma [7] = assay: Drug metabolism in Wistar rat plasma assessed as [M0-2H] metabolite formation at 10 mg/kg, po administered as single dose measured at 3 hrs post dose by LC-HRMS analysis; assay type: ADME, organism-based; settings: in vivo; how it was run: as §2
Plasma [8] = assay: as §1, with “(1S,2S,4aS,5S,6R,8aR)-1-((E)-2-(5-(3-Fluorophenyl)pyridin-2-yl)vinyl)-6-hydroxy-5,8a-dimethyloctahydro-1H-spiro[naphthalene-2,2'-oxirane]-5-carboxylic acid” for “[M0+O]”; assay type: ADME, organism-based; settings: in vivo; how it was run: as §2
Plasma [9] = assay: Drug metabolism in Wistar rat plasma assessed as [M0+H2O] metabolite formation at 10 mg/kg, po administered as single dose measured at 3 hrs post dose by LC-HRMS analysis; assay type: ADME, organism-based; settings: in vivo; how it was run: as §2
Plasma [10] = assay: Drug metabolism in Wistar rat plasma assessed as [M0-CH2] metabolite formation at 10 mg/kg, po administered as single dose measured at 3 hrs post dose by LC-HRMS analysis; assay type: ADME, organism-based; settings: in vivo; how it was run: as §2
Plasma [11] = assay: Drug metabolism in Wistar rat plasma assessed as [M0-CH2+O] metabolite formation at 10 mg/kg, po administered as single dose measured at 3 hrs post dose by LC-HRMS analysis; assay type: ADME, organism-based; settings: in vivo; how it was run: as §2
Plasma [12] = assay: Stability in Wistar rat assessed as parent compound level in plasma at 10 mg/kg, po administered as single dose measured at 3 hrs post dose by LC-HRMS analysis; assay type: ADME, organism-based; settings: in vivo; how it was run: as §2

IC50 [1] | SMILES | other results
> 100 µM | C[C@H]1CC[C@@H]2C(C)(C)C=CC[C@@]2(C)[C@@H]1/C=C/c1ccc(-c2cccc(F)c2)cn1 | 
8.1 µM | COC[C@@]1(C)[C@H]2CC[C@@]3(CO3)[C@@H](/C=C/c3ccc(-c4cccc(F)c4)cn3)[C@]2(C)CC[C@H]1O | 
> 100 µM | CC(=O)O[C@@H]1CC[C@@]2(C)[C@H](/C=C/c3ccc(-c4cccc(F)c4)cn3)C(C)CC[C@@H]2C1(C)C (single isomer, unassigned) | 
> 100 µM | C[C@@]1(/C=C/c2ccc(-c3cccc(F)c3)cn2)[C@H]2CC[C@@H]3COC(=O)[C@H]3[C@]2(C)CC[C@@H]1O | 
87 µM | CC1CC[C@@H]2C(C)(C)[C@H](OS(C)(=O)=O)CC[C@@]2(C)[C@@H]1/C=C/c1ccc(-c2cccc(F)c2)cn1 (single isomer, unassigned) | 
> 100 µM | C[C@@]1(C=O)[C@H](O)CC[C@@]2(C)[C@H](/C=C/c3ccc(-c4cccc(F)c4)c[n+]3[O-])[C@@]3(CC[C@H]12)CO3 | 
> 100 µM | CCCC(=O)O[C@@H]1CC[C@@]2(C)[C@@H]3C(=O)OC[C@H]3CC[C@@H]2[C@@]1(C)/C=C/c1ccc(-c2cccc(F)c2)cn1 | 
0.064 µM | CCOC(=O)N[C@@H]1CC[C@@H]2[C@@H](C1)C[C@H]1C(=O)O[C@H](C)[C@H]1[C@H]2/C=C/c1ccc(-c2cccc(F)c2)cn1 [VORAPAXAR] | inhibition in vivo at 10 mg/kg (Cavia porcellus [2]): 98.3%; inhibition in vivo at 10 mg/kg (Cavia porcellus [3]): 93.4%; inhibition at 5 min [4]: 3%; inhibition at 5 min [5]: 0.9%
> 100 µM | CCOC(=O)O[C@@H]1CC[C@@]2(C)[C@H](/C=C/c3ccc(-c4cccc(F)c4)cn3)[C@@H](C)CC[C@@H]2C1(C)C | 
> 100 µM | C[C@@]1(C=O)[C@H](O)CC[C@@]2(C)[C@H](/C=C/c3ccc(-c4cccc(F)c4)cn3)[C@@H](C3SCCS3)CC[C@H]12 | 
9.1 µM | C[C@]1(CO)[C@H]2CC[C@@]3(CO3)[C@@H](/C=C/c3ccc(-c4cccc(F)c4)cn3)[C@]2(C)CC[C@H]1O | Drug metabolism (Plasma [6]): Metabolite_Detected; Drug metabolism (Plasma [7]): Metabolite_Detected; Drug metabolism (Plasma [8]): Metabolite_Detected; Drug metabolism (Plasma [9]): Metabolite_Detected; Drug metabolism (Plasma [10]): Metabolite_Detected; Drug metabolism (Plasma [11]): Metabolite_Detected; Stability (Plasma [12]): Unstable
> 100 µM | CC1(C)OC[C@@]2(C)[C@H]3CC[C@@]4(CO4)[C@@H](/C=C/c4ccc(-c5cccc(F)c5)cn4)[C@]3(C)CC[C@H]2O1 | 
14 µM | C[C@]1(CO)[C@H]2CC[C@@]3(CO3)[C@@H](CCc3ccc(-c4cccc(F)c4)cn3)[C@]2(C)CC[C@H]1O | 
29 µM | C[C@@]12CC[C@@H](O)[C@@](C)(C(=O)O)[C@H]1CC[C@@]1(CO1)[C@H]2/C=C/c1ccc(-c2cccc(F)c2)cn1 | 
> 100 µM | CCCC(=O)O[C@@H]1CC[C@@]2(C)[C@H](/C=C/c3ccc(-c4cccc(F)c4)cn3)[C@@H](C)CC[C@@H]2C1(C)C | 
> 100 µM | C[C@]1(C=O)[C@H](O)CC[C@@]2(C)[C@H](/C=C/c3ccc(-c4cccc(F)c4)c[n+]3[O-])[C@@]3(CC[C@H]12)CO3 | 
> 100 µM | CC(=O)O[C@@H]1CC[C@@]2(C)[C@@H]3C(=O)OC[C@H]3CC[C@@H]2[C@@]1(C)/C=C/c1ccc(-c2cccc(F)c2)cn1 | 
17 µM | CNC[C@@]1(C)[C@H]2CC[C@@]3(CO3)[C@@H](/C=C/c3ccc(-c4cccc(F)c4)cn3)[C@]2(C)CC[C@H]1O | 
1.5 µM | CC1CC[C@@H]2[C@](C)(C=O)[C@H](O)CC[C@@]2(C)[C@@H]1/C=C/c1ccc(-c2cccc(F)c2)cn1 (single isomer, unassigned) | 
19 µM | C[C@]1(/C=C/c2ccc(-c3cccc(F)c3)cn2)[C@H]2CC[C@@H]3COC(=O)[C@H]3[C@]2(C)CC[C@@H]1O | 
> 100 µM | CCCC(=O)O[C@H]1CC[C@@]2(C)[C@@H]3C(=O)OC[C@H]3CC[C@@H]2[C@]1(C)/C=C/c1ccc(-c2cccc(F)c2)cn1 | 
> 100 µM | CC1(C)OC[C@@]2(C)[C@H]3CC[C@@]4(CO4)[C@@H](/C=C/c4ccc(-c5cccc(C(F)(F)F)c5)cn4)[C@]3(C)CC[C@H]2O1 | 

IC50 [1] | SMILES | other results
21 µM | C[C@]1(/C=C/c2ccc(-c3cccc(F)c3)cn2)[C@H]2CC[C@@H]3COC(=O)[C@H]3[C@]2(C)CC[C@H]1OC(N)=O | 
55 µM | C[C@]1(CO)[C@H]2CC[C@](C)(O)[C@@H](/C=C/c3ccc(-c4cccc(F)c4)cn3)[C@]2(C)CC[C@H]1O | 
> 100 µM | C[C@]1(/C=C/c2ccc(-c3cccc(F)c3)cn2)[C@H](O)CC[C@@]2(C)[C@@H]3C(=O)OC[C@H]3CC[C@H]12 | 
> 100 µM | C[C@@]1(/C=C/c2ccc(-c3cccc(F)c3)cn2)[C@H](O)CC[C@@]2(C)[C@@H]3C(=O)OC[C@H]3CC[C@H]12 | 
> 100 µM | CCCC(=O)O[C@@H]1CC[C@@]2(C)[C@H](/C=C/c3ccc(-c4cccc(F)c4)cn3)[C@@]3(CC[C@@H]2[C@]1(C)C(=O)OC)CO3 | 
> 100 µM | C[C@@]12CC[C@@H](O)[C@@](C)(C3SCCS3)[C@H]1CCC(C1SCCS1)[C@H]2/C=C/c1ccc(-c2cccc(F)c2)cn1 (single isomer, unassigned) | 
23 µM | C[C@]1(CN)[C@H]2CC[C@@]3(CO3)[C@@H](/C=C/c3ccc(-c4cccc(F)c4)cn3)[C@]2(C)CC[C@H]1O | 
32 µM | CC1CC[C@@H]2C(C)(C)[C@H](OC(N)=O)CC[C@@]2(C)[C@@H]1/C=C/c1ccc(-c2cccc(F)c2)cn1 (single isomer, unassigned) | 
14 µM | CO[C@@H]1CC[C@]2(C)[C@H](CC[C@@]3(CO3)[C@H]2/C=C/c2ccc(-c3cccc(F)c3)cn2)[C@]1(C)CO | 
> 100 µM | CC(=O)O[C@@H]1CC[C@@]2(C)[C@@H]3C(=O)OC[C@H]3CC[C@@H]2[C@]1(C)/C=C/c1ccc(-c2cccc(F)c2)cn1 | 
8.7 µM | COC(=O)[C@]1(C)[C@H](OC(N)=O)CC[C@@]2(C)[C@H](/C=C/c3ccc(-c4cccc(F)c4)cn3)[C@@]3(CC[C@@H]21)CO3 | 
20 µM | C[C@@]1(/C=C/c2ccc(-c3cccc(F)c3)cn2)[C@@H](OC(N)=O)CC[C@@]2(C)[C@@H]3C(=O)OC[C@H]3CC[C@H]12 | 
9.5 µM | C[C@]1(CO)[C@H]2CC[C@@]3(CO3)[C@@H](/C=C/c3ccc(-c4cccc(C(F)(F)F)c4)cn3)[C@]2(C)CC[C@H]1O | 
10 µM | C[C@]1(CO)[C@H]2CC[C@@]3(CO3)[C@@H](CCc3ccc(-c4cccc(C(F)(F)F)c4)cn3)[C@]2(C)CC[C@H]1O | 
> 100 µM | C[C@@]1(/C=C/c2ccc(-c3cccc(F)c3)cn2)[C@H]2CC[C@@H]3COC(=O)[C@H]3[C@]2(C)CC[C@H]1OS(C)(=O)=O | 
> 100 µM | CC(=O)O[C@H]1CC[C@@]2(C)[C@@H]3C(=O)OC[C@H]3CC[C@@H]2[C@]1(C)/C=C/c1ccc(-c2cccc(F)c2)cn1 | 
> 100 µM | C[C@@]1(/C=C/c2ccc(-c3cccc(F)c3)cn2)[C@@H](OS(C)(=O)=O)CC[C@@]2(C)[C@@H]3C(=O)OC[C@H]3CC[C@H]12 | 
3 µM | C[C@@]1(C=O)[C@H](O)CC[C@@]2(C)[C@H](/C=C/c3ccc(-c4cccc(F)c4)cn3)[C@@]3(CC[C@H]12)CO3 | Stability (Plasma [12]): Unstable
> 100 µM | C[C@]1(/C=C/c2ccc(-c3cccc(F)c3)cn2)[C@@H](OC(N)=O)CC[C@@]2(C)[C@@H]3C(=O)OC[C@H]3CC[C@H]12 | 
12 µM | C[C@@]1(/C=C/c2ccc(-c3cccc(F)c3)cn2)[C@H]2CC[C@@H]3COC(=O)[C@H]3[C@]2(C)CC[C@H]1OC(N)=O | 
> 100 µM | COC(=O)[C@]1(C)[C@H](OC(C)=O)CC[C@@]2(C)[C@H](/C=C/c3ccc(-c4cccc(F)c4)cn3)[C@@]3(CC[C@@H]21)CO3 | 

From ChEMBL document CHEMBL4038330, “Discovery of Potent Orally Active Protease-Activated Receptor 1 (PAR1) Antagonists Based on Andrographolide” (J Med Chem, 2017)
